Measurements taken from paper PMC7717452 (Journal of Enzyme Inhibition and Medicinal Chemistry, 2020).
Where “and” joins values, the source holds several entries; their conditions need not be identical. Equal values may be shown once. Read-outs that look alike come from different tables or passages of the source. Values belong to the compound of their own block, whether it stands above or below them.

How the values were obtained:
[1] = tested on: L. braziliensis amastigotes; test: Macrophage infection assay, L. braziliensis amastigotes; format: cell-based, Leishmania braziliensis; conditions: for SI, L. braziliensis amastigotes: selectivity index, macrophage CC50 and amastigote EC50
Method in brief: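 J774 macrophages were plated on coverslips at 1 × 10^5 cells/mL in DMEM with 1% FBS. They were infected with stationary-phase L. braziliensis promastigotes (MHOM/BR/01/BA788; 1:20) for 2 h at room temperature, then 22 h at 35 °C. After washing, cells got test compound (5 or 10 µM, or 10–0.01 µM) in 1% DMSO for 24 h at 37 °C and 5% CO2. Cells were EtOH-fixed and DAPI-stained, and 100–200 macrophages were imaged. % infected cells is relative to DMSO.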

L. infantum amastigotes = test: Macrophage infection assay, L. infantum amastigotes; format: cell-based, Leishmania infantum; conditions: for SI, L. infantum amastigotes: selectivity index, macrophage CC50 and amastigote EC50
Method in brief: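 J774 macrophages on coverslips (1 × 10^5 cells/mL, DMEM with 1% FBS) were infected with stationary-phase L. infantum promastigotes (1:20) for 2 h at room temperature, then 22 h at 37 °C. After washing, test compound (10–0.01 µM, up to seven concentrations, at least duplicates, 1% DMSO) was added for 24 h at 37 °C. DAPI-stained infected cells were counted by microscopy relative to DMSO. EC50 came from a four-parameter sigmoid fit.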

LiTryS [2] = biological target: T1, LiTryS (Leishmania infantum, UniProt A4I2Z3); conditions: read-out: Ki, nucleotide-binding site of the enzyme; ADP; cited from earlier work
T1 sequence (A4I2Z3 1-652): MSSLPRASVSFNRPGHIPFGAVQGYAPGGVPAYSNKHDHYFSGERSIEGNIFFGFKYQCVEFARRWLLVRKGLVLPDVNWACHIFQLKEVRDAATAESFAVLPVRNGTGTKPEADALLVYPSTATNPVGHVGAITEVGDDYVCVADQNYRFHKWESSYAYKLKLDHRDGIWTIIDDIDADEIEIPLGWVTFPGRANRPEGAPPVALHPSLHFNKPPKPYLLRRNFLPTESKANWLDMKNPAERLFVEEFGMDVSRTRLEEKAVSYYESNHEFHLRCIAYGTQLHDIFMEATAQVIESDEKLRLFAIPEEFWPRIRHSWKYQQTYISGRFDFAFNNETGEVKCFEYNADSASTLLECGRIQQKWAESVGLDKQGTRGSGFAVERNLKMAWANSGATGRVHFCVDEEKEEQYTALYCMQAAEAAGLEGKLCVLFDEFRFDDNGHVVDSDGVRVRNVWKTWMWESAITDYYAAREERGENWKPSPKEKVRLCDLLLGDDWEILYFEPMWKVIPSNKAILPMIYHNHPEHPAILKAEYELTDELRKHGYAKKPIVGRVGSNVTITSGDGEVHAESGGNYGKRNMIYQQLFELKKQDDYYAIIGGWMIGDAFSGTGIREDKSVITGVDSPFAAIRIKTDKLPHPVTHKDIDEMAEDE

[3] = biological target: T2, LiTryS (Leishmania infantum trypanothione synthetase) (Leishmania infantum, UniProt A4I2Z3); test: TryS activity end-point assay; format: biochemical; conditions: for IC50: ± 2σ, ∼30 assumed for 50 ± 5% inhibition at 30 µM
T2 sequence (A4I2Z3 1-652): T1 sequence (A4I2Z3 1-652)
Method in brief: (§1)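 Recombinant TryS end-point assay in 100 mM HEPES pH 7.4 with 5 mM DTT, 10 mM MgSO4 and 0.5 mM EDTA. ATP was 150 µM and spermidine 2 mM. GSH was 0.25 mM for LiTryS, 0.05 mM for TbTryS and 0.57 mM for TcTryS. Enzyme started the reaction and BIOMOL Green stopped it after 15 min. A650 was read after 20 min at room temperature. Values were corrected with no-enzyme blanks and for compound interference with phosphate. At least quadruplicates; IC50 is given ± 2σn-1.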

TcTryS = biological target: T3, TcTryS (Trypanosoma cruzi, UniProt Q9GT49); test: TryS activity end-point assay; format: biochemical; conditions: for IC50: IC50 value, TcTryS, ± 2σ, ~30 assumed for 50 ± 5% inhibition at 30 µM
T3 sequence (Q9GT49 1-647): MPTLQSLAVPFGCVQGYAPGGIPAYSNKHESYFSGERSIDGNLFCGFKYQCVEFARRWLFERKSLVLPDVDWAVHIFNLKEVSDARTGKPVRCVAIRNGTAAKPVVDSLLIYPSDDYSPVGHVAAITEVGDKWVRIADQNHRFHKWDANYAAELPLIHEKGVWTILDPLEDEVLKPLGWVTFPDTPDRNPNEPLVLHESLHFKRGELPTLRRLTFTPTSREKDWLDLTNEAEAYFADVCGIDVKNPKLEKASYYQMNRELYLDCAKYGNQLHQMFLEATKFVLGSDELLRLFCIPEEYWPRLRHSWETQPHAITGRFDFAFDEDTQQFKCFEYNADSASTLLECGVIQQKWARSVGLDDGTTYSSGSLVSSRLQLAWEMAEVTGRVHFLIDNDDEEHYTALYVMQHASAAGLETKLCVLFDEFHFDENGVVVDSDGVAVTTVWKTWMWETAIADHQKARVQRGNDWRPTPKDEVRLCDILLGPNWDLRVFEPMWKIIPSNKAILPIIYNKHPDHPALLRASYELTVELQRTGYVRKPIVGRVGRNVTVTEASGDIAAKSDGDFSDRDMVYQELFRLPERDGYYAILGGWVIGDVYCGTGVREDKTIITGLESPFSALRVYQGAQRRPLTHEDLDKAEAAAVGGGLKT
Method in brief: as §1

TbTryS = biological target: T4, TbTryS (Trypanosoma brucei brucei, UniProt Q8IEX1); test: TryS activity end-point assay; format: biochemical
T4 sequence (Q8IEX1 1-627): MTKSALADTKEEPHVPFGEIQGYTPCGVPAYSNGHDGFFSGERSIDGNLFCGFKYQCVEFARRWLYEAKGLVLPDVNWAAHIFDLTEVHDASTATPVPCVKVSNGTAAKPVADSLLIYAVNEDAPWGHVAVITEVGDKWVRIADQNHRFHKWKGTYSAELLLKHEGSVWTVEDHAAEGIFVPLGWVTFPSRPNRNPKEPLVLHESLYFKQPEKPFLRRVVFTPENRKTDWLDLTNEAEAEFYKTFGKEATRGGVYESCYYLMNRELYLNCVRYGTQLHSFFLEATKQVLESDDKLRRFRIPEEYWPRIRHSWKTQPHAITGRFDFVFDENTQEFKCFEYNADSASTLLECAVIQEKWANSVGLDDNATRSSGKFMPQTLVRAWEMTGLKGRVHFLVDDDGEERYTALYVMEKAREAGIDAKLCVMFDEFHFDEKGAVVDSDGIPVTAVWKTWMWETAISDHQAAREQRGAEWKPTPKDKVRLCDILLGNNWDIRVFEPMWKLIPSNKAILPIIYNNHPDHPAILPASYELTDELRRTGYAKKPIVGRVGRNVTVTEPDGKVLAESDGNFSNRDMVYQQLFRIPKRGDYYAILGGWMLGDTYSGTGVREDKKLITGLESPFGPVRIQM
Method in brief: as §1

[4] = tested on: Mouse macrophages from the cell line J774; test: Cytotoxicity assay; format: cell-based; conditions: 24 h, non-infected J774
Method in brief: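 J774 mouse macrophages were grown in DMEM with 10% FBS and penicillin/streptomycin at 37 °C in humidified 5% CO2. Cells were seeded at 6 × 10^4 cells/mL and exposed the next day for 24 h to test compound at 100 to 0.001 µM (200 µM for one compound). The WST-1 signal was read at A450. % cytotoxicity was calculated against DMSO-treated and untreated cells, and CC50 is given ± σn–1.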

LiTryS [5] = biological target: T1, LiTryS; test: Kinetic assays for LiTryS; format: biochemical; conditions: double reciprocal plots
Method in brief: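 LiTryS in 100 mM HEPES pH 7.4, 10 mM MgSO4, 0.5 mM EDTA, 5 mM DTT at 28 °C. Enzyme-started, linear 15 min, colorimetric stop, A650 after 20 min. Variable GSH 100–3 µM (SP 13 mM, ATP 200 µM); ATP 200–6 µM (SP 13 mM, GSH 250 µM); SP 13–0.41 mM or GSP 250–7.8 µM (ATP 200 µM, GSH 250 µM).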

[6] = tested on: L. infantum promastigotes (WT and TryS sKO); test: Intracellular low molecular mass thiols, promastigotes; format: cell-based, Leishmania infantum; conditions: 7 µM, 24 h
Method in brief: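 L. infantum promastigotes (MHOM MA67I7MAP263, WT or TryS single knockout) were seeded at 5 × 10^5/mL in RPMI at 28 °C with 7 µM test compound or 1% DMSO for 24 h. Thiols were reduced with 70 mM NaBH4 in 40 mM HEPES pH 8.0, labelled with 2 mM monobromobimane (70 °C, 3 min) and acid-extracted. They were separated by C18 HPLC against GSH/T(SH)2 standards (2.5–75 nmol), and peak areas are given as % of untreated WT. At least duplicates; unpaired t-test.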

[7] = tested on: L. infantum amastigotes (WT and sKO); test: Intracellular low molecular mass thiols, amastigotes in J774 macrophages; format: cell-based, Leishmania infantum; conditions: 1 µM, 24 h, vs non-treated control
Method in brief: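 J774 macrophages at 50% confluence were infected with stationary-phase L. infantum WT or single knockout promastigotes (1:40) for 2 h at room temperature, then 22 h at 37 °C. After washing, cells were treated or not with 1 µM test compound for 24 h. Thiols were reduced with NaBH4, labelled with monobromobimane, then separated by C18 HPLC against standards. Non-infected macrophage GSH was subtracted, and values are fold-change versus non-treated. At least duplicates; t-test.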

[8] = 30 µM, NA = not active (enzyme activity > 95%)

SMILES: C[C@@H]1[C@H](O)[C@@H](C)/C=C/C=C/C=C/C=C/C=C/C=C/C=C/[C@H](O[C@@H]2O[C@H](C)[C@@H](O)[C@H](N)[C@@H]2O)C[C@@H]2O[C@](O)(C[C@@H](O)C[C@@H](O)[C@H](O)CC[C@@H](O)C[C@@H](O)CC(=O)O[C@H]1C)C[C@H](O)[C@H]2C(=O)O [Amphotericin B, reference compound]
SI, L. braziliensis amastigotes [1]: 59
SI, L. infantum amastigotes (L. infantum amastigotes): 100

SMILES: Nc1ncnc2c1ncn2[C@@H]1O[C@H](COP(=O)(O)OP(=O)(O)O)[C@@H](O)[C@H]1O [ADP]
Ki (LiTryS [2]): 90 µM

SMILES: O=C1Cc2c([nH]c3ccc(Br)cc23)-c2ccc(Cl)cc2N1 [Compound 1, 3-Chlorokenpaullone]
% TryS inhibition at 30 µM, LiTryS [3, 8]: inactive
% TryS inhibition at 30 µM, TcTryS (TcTryS; [8]): inactive
% TryS inhibition at 30 µM, TbTryS (TbTryS; [8]): inactive
% cytotoxicity at 200 µM, macrophages ([4]; 200 µM): 0 at 200 µM %

The next lines start with results.

IC50 ([3]; IC50 value, LiTryS): ~30 µM
IC50 (TcTryS): 25 µM
SMILES: CC(C)(C)OC(=O)NCCCCNC(=O)CN1C(=O)Cc2c([nH]c3ccc(Br)cc23)-c2ccc(Cl)cc21 [Compound 36]

IC50 ([3]; read-out: IC50 value, LiTryS): 0.4 ± 0.1 µM
EC50 (L. infantum amastigotes; read-out: EC50, amastigotes L. infantum, intracellular amastigotes in J774, 24 h): 1 ± 0.5 µM
SMILES: CN1CCN(C(=O)CN2C(=O)Cc3c([nH]c4ccc(Br)cc34)-c3ccc(Cl)cc32)CC1 [Compound 21, 9-Bromo-3-chloro-5-[2-(4-methylpiperazin-1-yl)-2-oxoethyl]-7,12-dihydrobenzo[2,3]azepino[4,5-b]indol-6(5H)one]
% infection by L. braziliensis at 10 µM ([1]; 10 µM, 24 h, relative to infected non-treated macrophages): 65 ± 7%
SI, L. braziliensis amastigotes [1]: 5

IC50 ([3]; IC50 value, LiTryS): 0.3 µM
IC50 (TbTryS; IC50 value, TbTryS, ± 2σ, ~30 assumed for 50 ± 5% inhibition at 30 µM): ~30 µM
Inhibition mode with respect to ATP and GSH (LiTryS [5]; ATP or GSH variable): uncompetitive inhibition
Inhibition mode with respect to SP and GSP (LiTryS [5]; SP or GSP variable): competitive inhibition
SMILES: Cl.O=C(CN1C(=O)Cc2c([nH]c3ccc(Br)cc23)-c2ccc(Cl)cc21)N1CCNCC1 [Compound 20]
CC50 ([4]; read-out: CC50, macrophages): 8.1 ± 0.1 µM
% infection by L. braziliensis at 5 µM ([1]; 5 µM, 24 h, relative to infected non-treated macrophages): 15% and 15 ± 1 at 5 µM %
SI, L. braziliensis amastigotes [1]: ≥ 21
SI, L. infantum amastigotes (L. infantum amastigotes): 9
T(SH)2 decrease, WT promastigotes ([6]; WT cells): 88%
T(SH)2 content, sKO promastigotes ([6]; sKO cells, detection limit 0.5 nmol T(SH)2/100 million cells): undetectable
GSH accumulation, WT amastigotes [7]: 16 fold
GSH accumulation, sKO amastigotes [7]: 10 fold
T(SH)2 depletion, WT amastigotes [7]: about 40%
T(SH)2 depletion, sKO amastigotes [7]: ~82%

IC50 ([3]; IC50 value, LiTryS): ~30 µM
IC50 (TcTryS): 20 µM
SMILES: CC(C)(C)OC(=O)N1CCN(CCNC(=O)CN2C(=O)Cc3c([nH]c4ccc(Br)cc34)-c3ccc(Cl)cc32)CC1 [Compound 34]
